Experimental data taken from ChEMBL document CHEMBL4270665, “Biodegradable Amphipathic Peptide Hydrogels as Extended-Release System for Opioid Peptides” (J Med Chem, 2018).
One block for each compound: values may come before it. Calls of active or inactive are those of the source. The calls are words filed in the database; no cut-off is given here. Starred links: 1 amine or outer side, 2 acyl side, 3 side chain; linkers in the order of their positions; H or OH if unused. Non-standard residues stand in square brackets, D forms with d. Residues, ends and D or L forms follow the SMILES beside them. X1 = O=C1[C@@H](N[*:1])Cc2ccccc2CN1CCC(=O)[*:2]; Dmt = Cc1cc(O)cc(C)c1C[C@H](N)C(=O)O; β3hF = N[C@H](CC(=O)O)Cc1ccccc1

Legend:
Mu-type opioid receptor [1] = biological target: T1, Mu-type opioid receptor (Homo sapiens, UniProt P35372); test: Displacement of [3H]DAMGO from human MOR expressed in CHO cell membranes after 60 mins by liquid scintillation counting
T1 sequence (P35372 whole entry): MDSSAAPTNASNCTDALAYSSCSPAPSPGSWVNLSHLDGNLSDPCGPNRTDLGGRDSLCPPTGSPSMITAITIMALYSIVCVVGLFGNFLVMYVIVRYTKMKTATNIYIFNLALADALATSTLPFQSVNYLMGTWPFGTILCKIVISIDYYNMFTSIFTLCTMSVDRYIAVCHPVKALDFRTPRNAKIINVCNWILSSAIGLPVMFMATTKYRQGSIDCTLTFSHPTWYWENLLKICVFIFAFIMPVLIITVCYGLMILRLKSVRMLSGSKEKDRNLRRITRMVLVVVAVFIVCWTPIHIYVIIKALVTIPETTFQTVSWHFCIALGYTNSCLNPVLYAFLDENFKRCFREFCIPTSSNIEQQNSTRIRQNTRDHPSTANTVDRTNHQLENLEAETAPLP

Mus musculus [2] = test: Antinociceptive activity in sc dosed CD1 mouse assessed as increase in tail-flick latency measured up to 72 hrs post dose; type: functional, organism-based
Outline: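 Radiant heat tail-flick test in mice after subcutaneous injection of 150 μL per mouse. The peptide (0.56 μmol/mouse) was given coformulated with hydrogelator (2% v/w) or conjugated as a biogel (2% v/w). Hydrogelator alone and saline served as controls. Latency was followed as %MPE over time with AUC calculated. Groups were 6−8 mice, reported as mean ± SEM, with two-way ANOVA and Bonferroni post hoc test.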

[3] = Half life in human plasma at 9 uM at 37 degC by LC-MS analysis; type: ADME, cell-free
Outline: (§1)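 Peptides were incubated in human plasma at 37 °C, and samples were collected at different time points. Half-life was calculated from the degradation profile. Major metabolites were identified by LC−MS analysis of the collected samples.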

[4] = Prodrug conversion in human plasma assessed as H-Dmt-DArg-Phe-Phe-Gln-Phe-Gln-OH metabolite formation at 9 uM after 30 to 45 mins by LC-MS analysis; type: ADME, cell-free; outline: as §1
[5] = Prodrug conversion in human plasma assessed as H-Dmt-DArg-Phe-Phe-Gln-OH metabolite formation at 9 uM after 30 to 45 mins by LC-MS analysis; type: ADME, cell-free
[6] = Prodrug conversion in human plasma assessed as H-Dmt-DArg-Phe-OH metabolite formation at 9 uM after 30 to 45 mins by LC-MS analysis; type: ADME, cell-free; outline: as §1
Mu-type opioid receptor [7] = biological target: T1, Mu-type opioid receptor; test: Agonist activity at human MOR expressed in CHO cell membranes after 60 mins by [35S]GTPgammaS binding assay; type: functional
Outline: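 Membranes from CHO cells stably expressing human MOR; agonist-stimulated [35S]GTPγS binding. Potency given as EC50 and efficacy (full or partial agonism) measured at human MOR.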

Mu-type opioid receptor [8] = biological target: T1, Mu-type opioid receptor; test: Agonist activity at human MOR expressed in human U2OS cells co-expressing enzyme acceptor-tagged beta-arrestin2 fusion protein assessed as induction of beta-arrestin2 recruitment preincubated for 90 mins measured by PathHunter assay; type: functional, cell-based
Mus musculus [9] = test: Antinociceptive activity in CD1 mouse assessed as increase in tail-flick latency at 13 umol/kg, sc measured up to 96 hrs post dose relative to control; type: functional
Mus musculus [10] = test: Antinociceptive activity in CD1 mouse assessed as increase in tail-flick latency at 5.6 umol/kg, sc measured up to 7 hrs post dose; type: functional, organism-based
Mus musculus [11] = test: Antinociceptive activity in CD1 mouse assessed as increase in tail-flick latency at 0.56 umol, sc co-formulated with H-Phe-Gln-Phe-Gln-Phe-Lys-NH2 measured up to 72 hrs post dose; type: functional, organism-based
Outline: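 Mice received peptide (0.56 μmol/mouse) co-formulated with hydrogelator at 2% (v/w), sc in 150 μL per mouse. Controls were hydrogelator alone or saline. Radiant-heat tail-flick test read as %MPE over time, with AUC calculated. 6−8 mice per group, mean ± SEM. Two-way ANOVA with Bonferroni post hoc test.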

Mus musculus [12] = test: Antinociceptive activity in CD1 mouse assessed as increase in tail-flick latency at 6.8 umol/kg, sc measured up to 8 hrs post dose; type: functional, organism-based
Outline: (§2)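 Peptide given as a solution, sc, with a saline control group. Radiant-heat tail-flick test read as %MPE over time, with AUC of the time curves calculated. 6−8 mice per group, mean ± SEM. Two-way ANOVA with Bonferroni post hoc test.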

Mus musculus [13] = test: Antinociceptive activity in CD1 mouse assessed as increase in tail-flick latency at 3.9 umol/kg, sc measured up to 3 to 4 hrs post dose; type: functional, organism-based
Outline: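 Radiant heat tail-flick test on an analgesiometer after subcutaneous injection of solutions in mice. Doses were 3.0, 3.9, 4.2 or 6.8 μmol/kg, with saline as control. Response was expressed as %MPE over time and AUC was calculated. Groups were 6−8 mice, reported as mean ± SEM, with two-way ANOVA and Bonferroni post hoc test.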

Mus musculus [14] = test: Antinociceptive activity in CD1 mouse assessed as increase in tail-flick latency at 14 umol/kg, sc measured up to 96 hrs post dose relative to control; type: functional
Mus musculus [15] = test: Antinociceptive activity in sc dosed CD1 mouse assessed as increase in tail-flick latency measured up to 24 hrs post dose; type: functional, organism-based
Mus musculus [16] = test: Antinociceptive activity in sc dosed CD1 mouse assessed as increase in tail-flick latency measured up to 3 hrs post dose; type: functional, organism-based
Mus musculus [17] = test: Antinociceptive activity in CD1 mouse assessed as increase in tail-flick latency at 0.58 umol/kg, sc co-formulated with H-Phe-Glu-Phe-Gln-Phe-Lys-NH2 measured up to 72 hrs post dose; type: functional, organism-based
Mus musculus [18] = test: Antinociceptive activity in CD1 mouse assessed as increase in tail-flick latency at 5.8 umol/kg, sc measured after 8 hrs post dose; type: functional, organism-based
[19] = Metabolic stability in C57BL/6 mouse hind limb assessed as compound remaining at 150 ul, sc measured after 72 hrs post dose by SPECT/CT analysis; type: ADME, organism-based, Hindlimb; conditions: read-out: Stability
Outline: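 Hydrogel degradation was followed after subcutaneous injection in mice by determining the hydrogel volume remaining at the injection site, up to 72 h.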

Mus musculus [20] = test: Antinociceptive activity in CD1 mouse assessed as increase in tail-flick latency at 1.8 umol/kg, sc measured after 4 hrs post dose; type: functional, organism-based
Mus musculus [21] = test: Antinociceptive activity in CD1 mouse assessed as increase in tail-flick latency at 0.30 umol, sc co-formulated with H-Phe-Glu-Phe-Gln-Phe-Lys-NH2 measured up to 72 hrs post dose; type: functional, organism-based
Mus musculus [22] = test: Antinociceptive activity in CD1 mouse assessed as increase in tail-flick latency at 4.2 umol/kg, sc measured up to 3 to 4 hrs post dose; type: functional, organism-based; outline: as §2

Compound: Cc1cc(O)cc(C)c1C[C@H](N)C(=O)N1CCC[C@H]1C(=O)N[C@@H](Cc1ccccc1)C(=O)N[C@@H](Cc1ccccc1)C(=O)N[C@@H](CCC(=O)O)C(=O)N[C@@H](Cc1ccccc1)C(=O)N[C@@H](CCC(N)=O)C(=O)N[C@@H](Cc1ccccc1)C(=O)N[C@@H](CCCCN)C(N)=O
Ki (Mu-type opioid receptor [1]): 5 to 141 nM

half-life at 9 µM [3]: 16 min | Drug metabolism [4]: Metabolite_Detected | Drug metabolism [5]: Metabolite_Detected | Drug metabolism [6]: Metabolite_Detected
Compound: Cc1cc(O)cc(C)c1C[C@H](N)C(=O)N[C@H](CCCNC(=N)N)C(=O)N[C@@H](Cc1ccccc1)C(=O)N[C@@H](Cc1ccccc1)C(=O)N[C@@H](CCC(N)=O)C(=O)N[C@@H](Cc1ccccc1)C(=O)N[C@@H](CCC(N)=O)C(=O)N[C@@H](Cc1ccccc1)C(=O)N[C@@H](CCCCN)C(N)=O (H-[Dmt][dR]FFQFQFK-NH2)
Activity (Mus musculus [2]): Active

Compound: Cc1cc(O)cc(C)c1C[C@H](N)C(=O)N[C@H](CCCNC(=N)N)C(=O)N[C@H]1Cc2ccccc2CN(CCC(=O)N[C@@H](Cc2ccccc2)C(=O)N[C@@H](CCC(N)=O)C(=O)N[C@@H](Cc2ccccc2)C(=O)N[C@@H](CCC(N)=O)C(=O)N[C@@H](Cc2ccccc2)C(=O)N[C@@H](CCCCN)C(N)=O)C1=O (H-[Dmt][dR][X1]FQFQFK-NH2)
Ki (Mu-type opioid receptor [1]): 5 to 141 nM

Compound: Cc1cc(O)cc(C)c1C[C@H](N)C(=O)N1CCC[C@H]1C(=O)N[C@@H](Cc1c[nH]c2ccccc12)C(=O)N[C@@H](Cc1ccccc1)C(N)=O
EC50 (Mu-type opioid receptor [7]): 0.1 to 0.86 nM | Activity (Mu-type opioid receptor [8]): inactive | MPE (Mus musculus [9]): <80%

Compound: Cc1cc(O)cc(C)c1C[C@H](N)C(=O)N[C@H](CCCNC(=N)N)C(=O)N[C@@H](Cc1ccccc1)C(=O)N[C@@H](Cc1ccccc1)C(N)=O
EC50 (Mu-type opioid receptor [7]): 0.19 nM | Activity (Mu-type opioid receptor [8]): inactive | Ki (Mu-type opioid receptor [1]): 0.037 nM | Activity (Mus musculus [10]): Active | Activity (Mus musculus [11]): Active

Compound: Cc1cc(O)cc(C)c1C[C@H](N)C(=O)N[C@H](CCCNC(=N)N)C(=O)N[C@@H](Cc1ccccc1)C(=O)O
EC50 (Mu-type opioid receptor [7]): 3.67 nM | Ki (Mu-type opioid receptor [1]): 0.52 nM | Activity (Mus musculus [12]): Active

Compound: Cc1cc(O)cc(C)c1C[C@H](N)C(=O)N[C@H](CCCNC(=N)N)C(=O)N[C@@H](Cc1ccccc1)C(=O)N[C@@H](Cc1ccccc1)C(=O)N[C@@H](CCC(N)=O)C(=O)N[C@@H](Cc1ccccc1)C(=O)N[C@@H](CCC(N)=O)C(=O)O
EC50 (Mu-type opioid receptor [7]): 47.5 nM | Ki (Mu-type opioid receptor [1]): 6.16 nM | Activity (Mus musculus [13]): Active

Compound: Cc1cc(O)cc(C)c1C[C@H](N)C(=O)N1CCC[C@H]1C(=O)N[C@@H](Cc1ccccc1)C(=O)N[C@@H](Cc1ccccc1)C(N)=O
EC50 (Mu-type opioid receptor [7]): 0.1 to 0.86 nM | Activity (Mu-type opioid receptor [8]): inactive | MPE (Mus musculus [14]): <80%

Compound: Cc1cc(O)cc(C)c1C[C@H](N)C(=O)N[C@H](CCCCN)C(=O)N[C@@H](Cc1ccccc1)C(=O)N[C@@H](Cc1ccccc1)C(=O)N[C@@H](CCC(=O)O)C(=O)N[C@@H](Cc1ccccc1)C(=O)N[C@@H](CCC(N)=O)C(=O)N[C@@H](Cc1ccccc1)C(=O)N[C@@H](CCCCN)C(N)=O (H-[Dmt][dK]FFEFQFK-NH2)
Ki (Mu-type opioid receptor [1]): 5 to 141 nM | Activity (Mus musculus [15]): Active

Compound: Cc1cc(O)cc(C)c1C[C@H](N)C(=O)N[C@H](CCCNC(=N)N)C(=O)N[C@@H](Cc1ccccc1)C(=O)N[C@@H](Cc1ccccc1)C(=O)N[C@@H](CCC(N)=O)C(=O)N[C@H](CC(=O)N[C@@H](Cc1ccccc1)C(=O)N[C@@H](CCC(N)=O)C(=O)N[C@@H](Cc1ccccc1)C(=O)N[C@@H](CCCCN)C(N)=O)Cc1ccccc1 (H-[Dmt][dR]FFQ[β3hF]FQFK-NH2)
Ki (Mu-type opioid receptor [1]): 5 to 141 nM | Activity (Mus musculus [16]): inactive | Activity (Mus musculus [17]): inactive | half-life at 9 µM [3]: 123 min

Compound: Cc1cc(O)cc(C)c1C[C@H](N)C(=O)N[C@H](CCCCN)C(=O)N[C@@H](Cc1ccccc1)C(=O)N[C@@H](Cc1ccccc1)C(N)=O
EC50 (Mu-type opioid receptor [7]): 0.1 to 0.86 nM | Activity (Mu-type opioid receptor [8]): inactive | Activity (Mus musculus [18]): Active | Activity (Mus musculus [11]): Active

remaining at 72 h [19]: 20%
Compound: H-FEFQFK-NH2

Compound: Cc1cc(O)cc(C)c1C[C@H](N)C(=O)N1CCC[C@H]1C(=O)N[C@@H](Cc1c[nH]c2ccccc12)C(=O)N[C@@H](Cc1ccccc1)C(=O)N[C@@H](CCC(N)=O)C(=O)N[C@@H](Cc1ccccc1)C(=O)N[C@@H](CCC(N)=O)C(=O)N[C@@H](Cc1ccccc1)C(=O)N[C@@H](CCCCN)C(N)=O (H-[Dmt]PWFQFQFK-NH2)
Ki (Mu-type opioid receptor [1]): 5 to 141 nM

Compound: Cc1cc(O)cc(C)c1C[C@H](N)C(=O)N[C@H](CCCCN)C(=O)N[C@@H](Cc1ccccc1)C(=O)N[C@@H](Cc1ccccc1)C(=O)N[C@@H](CCC(N)=O)C(=O)N[C@@H](Cc1ccccc1)C(=O)N[C@@H](CCC(N)=O)C(=O)N[C@@H](Cc1ccccc1)C(=O)N[C@@H](CCCCN)C(N)=O (H-[Dmt][dK]FFQFQFK-NH2)
Ki (Mu-type opioid receptor [1]): 5 to 141 nM | Activity (Mus musculus [15]): Active

Compound: Cc1cc(O)cc(C)c1C[C@H](N)C(=O)N1CCC[C@H]1C(=O)N[C@@H](Cc1ccccc1)C(=O)N[C@@H](Cc1ccccc1)C(=O)N[C@@H](CCC(N)=O)C(=O)N[C@@H](Cc1ccccc1)C(=O)N[C@@H](CCC(N)=O)C(=O)N[C@@H](Cc1ccccc1)C(=O)N[C@@H](CCCCN)C(N)=O (H-[Dmt]PFFQFQFK-NH2)
Ki (Mu-type opioid receptor [1]): 5 to 141 nM

Compound: Cc1cc(O)cc(C)c1C[C@H](N)C(=O)N[C@H](CCCNC(=N)N)C(=O)N[C@H]1Cc2ccccc2CN(CCC(N)=O)C1=O
Activity (Mu-type opioid receptor [8]): inactive | Activity (Mus musculus [20]): Active | Activity (Mus musculus [21]): Active

remaining at 72 h [19]: 20%
Compound: H-FQFQFK-NH2

half-life at 9 µM [3]: 18 min
Compound: N=C(N)NCCC[C@@H](NC(=O)[C@@H](N)Cc1ccc(O)cc1)C(=O)N[C@@H](Cc1ccccc1)C(=O)N[C@@H](Cc1ccccc1)C(=O)N[C@@H](CCC(N)=O)C(=O)N[C@@H](Cc1ccccc1)C(=O)N[C@@H](CCC(N)=O)C(=O)N[C@@H](Cc1ccccc1)C(=O)N[C@@H](CCCCN)C(N)=O

Compound: Cc1cc(O)cc(C)c1C[C@H](N)C(=O)N[C@H](CCCNC(=N)N)C(=O)N[C@@H](Cc1ccccc1)C(=O)N[C@@H](Cc1ccccc1)C(=O)N[C@@H](CCC(N)=O)C(=O)O
EC50 (Mu-type opioid receptor [7]): 0.28 nM | Ki (Mu-type opioid receptor [1]): 0.34 nM | Activity (Mus musculus [22]): Active
